As a reminder, the MIC is the least concentration at which growth counts as inhibited. The term IC50 denotes the concentration needed to halve the response being measured.

Converted amounts (≈) assume the structure as drawn.

The subject of one assay is Klebsiella pneumoniae. The experiment in a line: Antibacterial activity against Klebsiella pneumoniae ATCC 13883 assessed as reduction in bacterial growth incubated for 24 hrs by broth microdilution assay. The assay is classed as functional. In short, it runs like this: (§1)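 Twofold serial broth microdilution in Mueller-Hinton broth, supplemented with 5% lysed sheep blood for fastidious species. […]. Inoculum was set to 0.5 McFarland in 0.85% NaCl, giving a final 1.5 × 10⁶ CFU/mL. Plates were incubated 24 h at 35 °C. MIC was read visually as the lowest concentration with complete growth inhibition. Controls: 10% DMSO (final), growth and sterility. Triplicate.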
On the technique in general: In broth dilution the organism is exposed to a series of concentrations in liquid medium.

A further assay deals with Bacillus subtilis. Put plainly: Antibacterial activity against Bacillus subtilis ATCC 6633 assessed as reduction in bacterial growth incubated for 24 hrs by broth microdilution assay. The assay is classed as functional. In short, it runs like this:
as §1

Assay [1] deals with Staphylococcus epidermidis. Put plainly: Antibacterial activity against Staphylococcus epidermidis ATCC 12228 assessed as reduction in bacterial growth incubated for 24 hrs by broth microdilution assay. The class given is functional. In short, it runs like this: as §1
A further assay concerns Micrococcus luteus. Put plainly: Antibacterial activity against Micrococcus luteus ATCC 10240 assessed as reduction in bacterial growth incubated for 24 hrs by broth microdilution assay. The assay is classed as functional. In short, it runs like this: as §1
Assay [2] relates to Staphylococcus aureus. The experiment in a line: Antibacterial activity against Staphylococcus aureus ATCC 25923 assessed as reduction in bacterial growth incubated for 24 hrs by broth microdilution assay. The assay is classed as functional. In short, it runs like this: as §1
Assay [3] has as its system Staphylococcus aureus. The experiment in a line: Antibacterial activity against Staphylococcus aureus ATCC 6538 assessed as reduction in bacterial growth incubated for 24 hrs by broth microdilution assay. The class given is functional. In short, it runs like this:
as §1

For assay [4], the system named is Staphylococcus aureus. The experiment in a line: Antibacterial activity against Staphylococcus aureus ATCC 43300 assessed as reduction in bacterial growth incubated for 24 hrs by broth microdilution assay. The assay is classed as functional. In short, it runs like this: as §1
The next assay relates to Bacillus cereus. The experiment in a line: Antibacterial activity against Bacillus cereus ATCC 10876 assessed as reduction in bacterial growth incubated for 24 hrs by broth microdilution assay. The assay is classed as functional. In short, it runs like this: as §1
The next assay has as its system Proteus mirabilis. Put plainly: Antibacterial activity against Proteus mirabilis ATCC […] assessed as reduction in bacterial growth incubated for 24 hrs by broth microdilution assay. The assay is classed as functional. In short, it runs like this: as §1
Assay [5] relates to Mycobacterium tuberculosis. The experiment in a line: Antimycobacterial activity against patient derived Mycobacterium tuberculosis Spec. 210. The class given is functional. In short, it runs like this:
(§2)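 Classical test-tube successive twofold dilution in Youmans' modification of Proskauer and Beck liquid medium with 10% bovine serum. Inoculum from 14-day-old cultures. Compounds dissolved in ethylene glycol (stock 10 mg/mL), tested at […]. Incubation at 37 °C. MIC is the lowest concentration inhibiting growth relative to a compound-free tube. Isoniazid, pyrazinamide and rifampicin served as references.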

In assay [6] the test system is Mycobacterium tuberculosis. Put plainly: Antimycobacterial activity against Mycobacterium tuberculosis H37Rv. The class given is functional. In short, it runs like this: as §2
In the next assay the test system is NHDF. The experiment in a line: Cytotoxicity against human NHDF cells assessed as reduction in cell viability incubated for 72 hrs by MTT assay. The assay is classed as cell-based. (In general: Tetrazolium assays rely on reduction of a dye to a coloured formazan, in cell work by metabolically active cells.)
The test system of another assay is Escherichia coli. The experiment in a line: Antibacterial activity against Escherichia coli ATCC 25922 assessed as reduction in bacterial growth incubated for 24 hrs by broth microdilution assay. The assay is classed as functional. In short, it runs like this:
as §1

For another assay, the system named is B16-F10. Put plainly: Cytotoxicity against mouse B16-F10 cells assessed as reduction in cell viability incubated for 72 hrs by MTT assay. The class given is cell-based. Conditions: B16-F10, 72 h; call rule not given here.
Assay [7] has as its system Candida albicans. Put plainly: Antifungal activity against Candida albicans ATCC […] assessed as reduction in fungal growth incubated for 48 hrs by broth microdilution assay. The assay is classed as functional. In short, it runs like this:
(§3)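 Yeasts were tested by twofold broth microdilution in Mueller-Hinton broth with 2% glucose at final concentrations of 0.98–1000 µg/mL. Inoculum was prepared from 0.5 McFarland suspensions in 0.85% NaCl, giving a final 5 × 10⁴ CFU/mL. Incubation was 48 h at 30 °C. MIC was the lowest concentration visually showing complete growth inhibition. Controls: 10% DMSO (final), growth and sterility. Triplicate.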

The next assay relates to Candida parapsilosis. Put plainly: Antifungal activity against Candida parapsilosis ATCC 22019 assessed as reduction in fungal growth incubated for 48 hrs by broth microdilution assay. The class given is functional. Conditions: Lodderomyces parapsilosis. In short, it runs like this: as §3
Another assay relates to Streptococcus mutans. The experiment in a line: Antibacterial activity against Streptococcus mutans ATCC 25175 assessed as reduction in bacterial growth incubated for 24 hrs by broth microdilution assay. The class given is functional. In short, it runs like this: as §1
Assay [8] relates to Candida albicans. The experiment in a line: Antifungal activity against Candida albicans ATCC 2091 assessed as reduction in fungal growth incubated for 48 hrs by broth microdilution assay. The assay is classed as functional. In short, it runs like this:
as §3

In a further assay the test system is Streptococcus pyogenes. Put plainly: Antibacterial activity against Streptococcus pyogenes ATCC 19615 assessed as reduction in bacterial growth incubated for 24 hrs by broth microdilution assay. The assay is classed as functional. In short, it runs like this: as §1
Another assay relates to Streptococcus pneumoniae. The experiment in a line: Antibacterial activity against Streptococcus pneumoniae ATCC 49619 assessed as reduction in bacterial growth incubated for 24 hrs by broth microdilution assay. The assay is classed as functional. In short, it runs like this:
as §1

The next assay concerns Pseudomonas aeruginosa. Put plainly: Antibacterial activity against Pseudomonas aeruginosa ATCC 9027 assessed as reduction in bacterial growth incubated for 24 hrs by broth microdilution assay. The class given is functional. In short, it runs like this:
as §1

With `O=C(O)c1cn(C2CC2)c2cc(N3CCNCC3)c(F)cc2c1=O` [CIPROFLOXACIN], the MIC in the assay on Klebsiella pneumoniae stood at 0.12 µg/mL (≈ 0.362 µM); in the assay on Bacillus subtilis, 0.03 µg/mL (≈ 0.0905 µM); in [1], 0.49 µg/mL (≈ 1.48 µM); with Micrococcus luteus it was 0.98 µg/mL (≈ 2.96 µM); in the assay on Staphylococcus aureus [2], 0.49 µg/mL (≈ 1.48 µM); in the assay on Staphylococcus aureus [3], 0.24 µg/mL (≈ 0.724 µM). Moreover, the MIC in the assay on Staphylococcus aureus [4] came to 0.24 µg/mL (≈ 0.724 µM); in the assay with Bacillus cereus it was 0.12 µg/mL (≈ 0.362 µM); in the assay on Proteus mirabilis, 0.03 µg/mL (≈ 0.0905 µM).

Consider `N/C(=N\NC(=S)N1CCN(c2ccccc2)CC1)c1cc(Sc2ccccc2)ccn1`, for which the MIC in assay [5] and in assay [6] was 25 µg/mL (≈ 55.7 µM) each time.

On to `N/C(=N\NC(=S)N1CCN(c2ccccc2)CC1)c1cc(N2CCOCC2)ccn1`, for which the MIC in assay [5] and in [6] was 6.25 µg/mL (≈ 14.7 µM) each time.

Regarding `N/C(=N\NC(=S)N1CCN(c2ccccc2)CC1)c1cc(N2CCCC2)ccn1`, the MIC in assay [5] and in [6] was 6.25 µg/mL (≈ 15.3 µM) in each case.

As for `N/C(=N\NC(=S)N1CCCCC1)c1cc(N2CCCC2)ccn1`, the MIC in assay [5] and in [6] was 6.25 µg/mL (≈ 18.8 µM) throughout.

For the molecule `N/C(=N\NC(=S)N1CCCC1)c1cc(N2CCOCC2)ccn1`, the MIC in [5] and in assay [6] was 6.25 µg/mL (≈ 18.7 µM) each time.

Turning to `N/C(=N\NC(=S)N1CCN(c2ccccc2)CC1)c1cc(N2CCN(c3ccccc3)CC2)ccn1`, the MIC in assay [5] and in [6] was 25 µg/mL (≈ 49.9 µM) throughout.

Take `NNC(=O)c1ccncc1` [ISONIAZID]: the MIC came out at 12.5 µg/mL (≈ 91.1 µM) in assay [5] and 3.1 µg/mL (≈ 22.6 µM) in [6].

As for `N/C(=N\NC(=S)N1CCCC1)c1cc(N2CCN(c3ccccc3)CC2)ccn1`, the MIC in [5] and in assay [6] was 12.5 µg/mL (≈ 30.5 µM) each time.

In the case of `N/C(=N\NC(=S)N1CCCCC1)c1cc(Oc2ccccc2)ccn1`, the MIC in assay [5] and in assay [6] was 12.5 µg/mL (≈ 35.2 µM) in each case.

With `N/C(=N\NC(=S)N1CCOCC1)c1cc(N2CCN(c3ccccc3)CC2)ccn1`, the MIC in assay [5] and in [6] was 6.25 µg/mL (≈ 14.7 µM) in each case.

As for `N/C(=N\NC(=S)N1CCN(c2ccccc2)CC1)c1cc(Oc2ccccc2)ccn1`, the MIC in assay [5] and in assay [6] was 25 µg/mL (≈ 57.8 µM) each time.

Turning to `N/C(=N\NC(=S)N1CCOCC1)c1cc(N2CCOCC2)ccn1`, the MIC in the assay with Klebsiella pneumoniae was 31.3 µg/mL (≈ 89.3 µM); in the assay with Bacillus subtilis it was 31.3 µg/mL (≈ 89.3 µM); in assay [1], 15.6 µg/mL (≈ 44.5 µM); in the assay with Escherichia coli, above 1000 µg/mL; in [5], 3.1 µg/mL (≈ 8.85 µM); with Micrococcus luteus, 7.8 µg/mL (≈ 22.3 µM). The MIC came out at 15.6 µg/mL (≈ 44.5 µM) in the assay with Staphylococcus aureus [2]; 15.6 µg/mL (≈ 44.5 µM) in the assay with Staphylococcus aureus [3]; 31.3 µg/mL (≈ 89.3 µM) in the assay on Candida albicans [7]; 31.3 µg/mL (≈ 89.3 µM) with Candida parapsilosis; 15.6 µg/mL (≈ 44.5 µM) with Staphylococcus aureus [4]; 31.3 µg/mL (≈ 89.3 µM) in the assay with Bacillus cereus. The MIC was 1000 µg/mL (≈ 2850 µM) in the assay on Streptococcus mutans; 3.1 µg/mL (≈ 8.85 µM) in assay [6]; above 1000 µg/mL with Proteus mirabilis; 31.3 µg/mL (≈ 89.3 µM) in the assay with Candida albicans [8]; 1000 µg/mL (≈ 2850 µM) in the assay with Streptococcus pyogenes; above 1000 µg/mL in the assay on Streptococcus pneumoniae. For the same molecule, the MIC in the assay on Pseudomonas aeruginosa was above 1000 µg/mL. The IC50 entry in the assay on NHDF is “Not Active”; in the assay with B16-F10, 17.8 µg/mL (≈ 50.9 µM).

In the case of `NC(=O)c1cnccn1` [PYRAZINAMIDE], the results for the MIC in assay [5] and in assay [6] were above 400 µg/mL and 25 µg/mL (≈ 203 µM), respectively.

`N/C(=N\NC(=S)N1CCCCC1)c1cc(N2CCN(c3ccccc3)CC2)ccn1`: the MIC in [5] and in [6] was 25 µg/mL (≈ 59 µM) in each case.

`CN[C@H](CC(C)C)C(=O)N[C@H]1C(=O)N[C@@H](CC(N)=O)C(=O)N[C@H]2C(=O)N[C@H]3C(=O)N[C@H](C(=O)N[C@H](C(=O)O)c4cc(O)cc(O)c4-c4cc3ccc4O)[C@H](O)c3ccc(c(Cl)c3)Oc3cc2cc(c3O[C@@H]2O[C@H](CO)[C@@H](O)[C@H](O)[C@H]2O[C@H]2C[C@](C)(N)[C@H](O)[C@H](C)O2)Oc2ccc(cc2Cl)[C@H]1O` [VANCOMYCIN]: the MIC is 0.24 µg/mL (≈ 0.166 µM) in the assay on Bacillus subtilis; 0.98 µg/mL (≈ 0.676 µM) in assay [1]; 0.12 µg/mL (≈ 0.0828 µM) in the assay on Micrococcus luteus; 0.98 µg/mL (≈ 0.676 µM) in the assay with Staphylococcus aureus [2]; 0.49 µg/mL (≈ 0.338 µM) with Staphylococcus aureus [3]; 0.49 µg/mL (≈ 0.338 µM) in the assay with Staphylococcus aureus [4]. Moreover, the MIC was 0.98 µg/mL (≈ 0.676 µM) with Bacillus cereus, 0.98 µg/mL (≈ 0.676 µM) in the assay with Streptococcus mutans, 0.24 µg/mL (≈ 0.166 µM) in the assay on Streptococcus pyogenes and 0.24 µg/mL (≈ 0.166 µM) in the assay on Streptococcus pneumoniae.

In the case of `N/C(=N\NC(=S)N1CCCCC1)c1cc(N2CCOCC2)ccn1`, the MIC in [5] and in assay [6] was 6.25 µg/mL (≈ 17.9 µM) in each case.

In the case of `N/C(=N\NC(=S)N1CCCC1)c1cc(N2CCCC2)ccn1`, the MIC in assay [5] and in [6] was 6.25 µg/mL (≈ 19.6 µM) each time.

Consider `N/C(=N\NC(=S)N1CCCC1)c1cc(Sc2ccccc2)ccn1`, for which the MIC in assay [5] and in assay [6] was 6.25 µg/mL (≈ 17.5 µM) each time.

With `N/C(=N\NC(=S)N1CCCCC1)c1cc(Sc2ccccc2)ccn1`, the MIC in [5] and in [6] was 12.5 µg/mL (≈ 33.6 µM) in each case.

In the case of `OC(Cn1cncn1)(Cn1cncn1)c1ccc(F)cc1F` [FLUCONAZOLE], the MIC with Candida parapsilosis was determined as 1.95 µg/mL (≈ 6.37 µM).
